Assay results reported in ChEMBL document CHEMBL1124158, “Importance of the N-terminal domain of the type II angiotensin antagonist sarmesin for receptor blockade” (J Med Chem, 1988).

Assays:
Rattus norvegicus [1] = organism: Rattus norvegicus; assay: Agonistic activity determined by matching the response with an equivalent response to ANG II (human)-evaluated in rat uterus bioassay; type: functional
Outline: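 Uterine horns (defatted) from diethylstilbestrol-primed virgin Sprague-Dawley rats (150-250 g), halved, held under 1 g tension in a 3-mL bath: 150 mM NaCl, 5.6 mM KCl, 0.18 mM NaHCO₃, 1.4 mM glucose, pH 7.0, oxygen-gassed. Isotonic contractions recorded. Agonist activity expressed relative to an equivalent contraction produced by human ANG II.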

Rattus norvegicus [2] = organism: Rattus norvegicus; assay: Negative logarithm of the concentration of compound required to reduce the response of EC50 dose of ANG II to the response to half the EC50 dose; type: functional, organism-based; conditions: read-out: pA2 (converted)
Outline: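 Rat isolated uterus: defatted horns from diethylstilbestrol-primed virgin Sprague-Dawley rats (150-250 g), halved, 1 g tension, 3-mL bath of 150 mM NaCl, 5.6 mM KCl, 0.18 mM NaHCO₃, 1.4 mM glucose, pH 7.0, oxygenated. Isotonic contractions to human ANG II. pA2 = −log antagonist concentration lowering the EC50-dose response to that of half the EC50 dose.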

**Q.** Which results are given for `CC[C@H](C)[C@H](NC(=O)[C@@H]1CCCN1C(=O)[C@H](Cc1c[nH]cn1)NC(=O)[C@@H](NC(=O)[C@H](Cc1ccc(O)cc1)NC(=O)[C@@H](NC(=O)[C@H](CCCN=C(N)N)NC(=O)CNC)C(C)C)[C@@H](C)CC)C(=O)O`?
**A.** Activity (Rattus norvegicus [1]): <0.01%; Kb (Rattus norvegicus [2]): 7.94 nM
